Laboratory results published in ChEMBL document CHEMBL4342435, “Synthesis of novel 4-Boc-piperidone chalcones and evaluation of their cytotoxic activity against highly-metastatic cancer cells” (Bioorg Med Chem Lett, 2020).
Values after ≈ are worked out from the molar mass of the structure shown. Active and inactive are the calls of the source. No cut-off for these calls is given here.

Experiments:
LoVo = test: Growth inhibition of human LoVo cells incubated for 72 hrs by CellTiter-Glo luminescent cell viability; assay type: functional
[1] = Cytotoxicity against human CCD-18Co cells assessed as reduction in cell viability incubated for 72 hrs by CellTiter-Glo luminescent cell viability; assay type: cell-based
PC-3 [2] = test: Growth inhibition of human PC3 cells incubated for 48 hrs by MTS assay; assay type: functional; settings: PC-3, 48 h
Outline: (§1)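 MTS viability on PC3 and 22RV1 prostate cancer cells after 48h incubation. […] DMSO control. Triplicates (N=3). One-way ANOVA with Dunnett's test, mean ± SEM, P<0.05.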

PC-3 [3] = test: Antiproliferative activity human PC3 cells assessed as reduction in Ki67 protein level at GI50 incubated for 48 hrs by DAPI staining based immunofluorescence assay; assay type: functional, cell-based
[4] = Inhibition of TNFalpha-induced NFkappaB activation in human HEK293 cells preincubated for 16 hrs followed by TNFalpha addition and measured after 6 hrs by luminescence based assay; assay type: cell-based
CWR22R [5] = test: Growth inhibition of human 22Rv1 cells incubated for 48 hrs by MTS assay; assay type: functional; settings: 22Rv1, 48 h; outline: as §1
CWR22R [6] = test: Antiproliferative activity human 22Rv1 cells assessed as reduction in Ki67 protein level at GI50 incubated for 48 hrs by DAPI staining based immunofluorescence assay; assay type: functional, cell-based
COLO 205 [7] = test: Growth inhibition of human COLO205 cells incubated for 72 hrs by CellTiter-Glo luminescent cell viability; assay type: functional; settings: COLO 205, 72 h
COLO 205 [8] = test: Induction of apoptosis in human COLO205 cells assessed as activation of caspases 7 at GI50 by fluorescent inhibitor probe FAM-DEVD-FMK staining based fluorescence assay (reference value: 15.3%); assay type: functional; set-up: scale not given: the % may be the effect or the level left
Outline: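 COLO-205 cells treated at the concentrations listed in the GI50 table. Active caspases 3 and 7 labelled with the fluorescent inhibitor probe FAM-DEVD-FMK and read by flow cytometry. Untreated negative control, camptothecin positive control. Triplicate (N=3), P<0.05 versus vehicle.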

COLO 205 [9] = test: Induction of apoptosis in human COLO205 cells at GI50 incubated for 24 hrs by Annexin V-FITC/Hoechst/propidium iodide staining based cell counting method (reference value: 10.7%); assay type: functional
[10] = Selectivity index, ratio of GI50 for human CCD-18Co cells to GI50 for human COLO205 cells
[11] = Selectivity index, ratio of GI50 for human CCD-18Co cells to GI50 for human LoVo cells

| GI50 (LoVo) [µg/mL] | GI50 (PC-3 [2]) [µg/mL] | IC50 [4] [µg/mL] | GI50 (COLO 205 [7]) [µg/mL] | Structure (SMILES) | GI50 at 72 h [1] [µg/mL] | Activity (PC-3 [3]) | GI50 (CWR22R [5]) [µg/mL] | Activity (CWR22R [6]) | Activity (COLO 205 [8]) [%] | Activity (COLO 205 [9]) [%] | RatioGI50 [10] | RatioGI50 [11] |
| --- | --- | --- | --- | --- | --- | --- | --- | --- | --- | --- | --- | --- |
| 4.3 (≈ 11.7 µM) | 13.8 (≈ 37.5 µM) | 7.7 (≈ 20.9 µM) | 12.7 (≈ 34.5 µM) | COc1cc(/C=C/C(=O)CC(=O)/C=C/c2ccc(O)c(OC)c2)ccc1O [CURCUMIN] | 7.2 (≈ 19.5 µM) | Active | 14.3 (≈ 38.8 µM) | Active | – | – | – | – |
| 4.6 (≈ 8.99 µM) | – | 27.2 (≈ 53.2 µM) | 4.5 (≈ 8.8 µM) | CC(C)(C)OC(=O)N1C/C(=C\c2ccccc2C(F)(F)F)C(=O)/C(=C/c2ccccc2C(F)(F)F)C1 | 7.6 (≈ 14.9 µM) | – | – | – | 31.5 | 35 | 1.7 | 1.7 |
| 9.6 (≈ 20.5 µM) | – | – | 27.4 (≈ 58.6 µM) | COc1cc(/C=C2\CN(C(=O)OC(C)(C)C)C/C(=C\c3ccc(O)c(OC)c3)C2=O)ccc1O | 18.3 (≈ 39.1 µM) | – | – | – | – | – | 0.7 | 1.9 |
| 3.5 (≈ 8.59 µM) | 22.9 (≈ 56.2 µM) | – | 20.9 (≈ 51.3 µM) | CC(C)(C)OC(=O)N1C/C(=C\c2ccc(O)cc2)C(=O)/C(=C/c2ccc(O)cc2)C1 | 6.4 (≈ 15.7 µM) | Active | 17.1 (≈ 42 µM) | Active | – | – | 0.3 | 1.8 |
| 4.1 (≈ 10.1 µM) | – | – | 11.7 (≈ 28.7 µM) | CC(C)(C)OC(=O)N1C/C(=C\c2cccc(O)c2)C(=O)/C(=C/c2cccc(O)c2)C1 | 6.4 (≈ 15.7 µM) | – | – | – | – | – | 0.5 | 1.6 |
| 2 (≈ 4.04 µM) | – | – | 0.84 (≈ 1.7 µM) | COc1ccc(/C=C2\CN(C(=O)OC(C)(C)C)C/C(=C\c3ccc(OC)cc3OC)C2=O)c(OC)c1 | 1.2 (≈ 2.42 µM) | – | – | – | 35.7 | 62 | 1.4 | – |
| – | 0.009 (≈ 0.0111 µM) | – | – | CC(=O)O[C@@]12CO[C@@H]1C[C@H](O)[C@@]1(C)C(=O)[C@H](O)C3=C(C)[C@@H](OC(=O)[C@H](O)[C@@H](NC(=O)OC(C)(C)C)c4ccccc4)C[C@@](O)([C@@H](OC(=O)c4ccccc4)[C@H]21)C3(C)C [DOCETAXEL ANHYDROUS] | – | Active | 0.006 (≈ 0.00743 µM) | Active | – | – | – | – |
| – | – | – | – | CC[C@@]1(O)C(=O)OCc2c1cc1n(c2=O)Cc2cc3ccccc3nc2-1 [CAMPTOTHECIN] | – | – | – | – | 59.3 | 37.3 | – | – |
| 6.1 (≈ 16.2 µM) | – | – | 34.7 (≈ 92.4 µM) | CC(C)(C)OC(=O)N1C/C(=C\c2ccccc2)C(=O)/C(=C/c2ccccc2)C1 | 12.4 (≈ 33 µM) | – | – | – | – | – | 0.4 | 2 |

| Structure (SMILES) | GI50 (LoVo) [µg/mL] | GI50 (PC-3 [2]) [µg/mL] | IC50 [4] [µg/mL] | GI50 (COLO 205 [7]) [µg/mL] | GI50 at 72 h [1] [µg/mL] | Activity (PC-3 [3]) | GI50 (CWR22R [5]) [µg/mL] | Activity (CWR22R [6]) | Activity (COLO 205 [8]) [%] | Activity (COLO 205 [9]) [%] | RatioGI50 [10] | RatioGI50 [11] |
| --- | --- | --- | --- | --- | --- | --- | --- | --- | --- | --- | --- | --- |
| COc1cc(/C=C/C(=O)/C=C/c2ccc(O)c(OC)c2)ccc1O | 10 (≈ 30.6 µM) | 24.8 (≈ 76 µM) | – | 19.4 (≈ 59.4 µM) | 15.1 (≈ 46.3 µM) | – | 22.7 (≈ 69.6 µM) | Active | – | – | 0.8 | 1.5 |
